The subject of experiment [1] is HeLa. Put plainly: Cytotoxicity against human HeLa cells assessed as inhibition of cell growth after 48 hrs by MTT assay. It counts as functional, cell-based.
Another experiment concerns HT-29. Put plainly: Cytotoxicity against human HT-29 cells assessed as inhibition of cell growth after 48 hrs by MTT assay. It counts as functional, cell-based. As to conditions: HT-29, 48 h.
The subject of a further experiment is HCT-116. Put plainly: Cytotoxicity against human HCT116 cells assessed as inhibition of cell growth after 48 hrs by MTT assay. It counts as functional, cell-based. As to conditions: HCT-116, 48 h. (In general: Tetrazolium dyes change colour on reduction, which living cells bring about.)
Another experiment concerns MCF7. Put plainly: Cytotoxicity against human MCF7 cells assessed as inhibition of cell growth after 48 hrs by MTT assay. As to conditions: MCF7, 48 h. Type of experiment: functional, cell-based.
The target in a further experiment is Tubulin. Put plainly: Inhibition of tubulin (unknown origin) polymerization. It counts as protein-complex assay, Homo sapiens.
The target in the next experiment is Tubulin (Homo sapiens) (UniProt P68371+Q9H4B7+P0DPH7+P68366+Q13509+Q71U36+P04350+Q3ZCM7+P07437+P68363+Q9BQE3+Q6PEY2+Q13885+Q9BVA1+Q9BUF5). Put plainly: Inhibition of tubulin (unknown origin) polymerization at 10 uM relative to control. Type of experiment: protein-complex assay. Put shortly: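 Tubulin polymerization inhibition measured with compound at a final concentration of 10 μM, expressed as percent inhibition.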

For a further experiment, the system named is HEK293. Put plainly: Cytotoxicity against HEK293 cells assessed as inhibition of cell growth after 48 hrs by MTT assay. Type of experiment: cell-based. As to conditions: Homo sapiens, HEK293, 48 h.
Experiment [2] relates to HeLa. Put plainly: Cell cycle arrest in human HeLa cells assessed as accumulation at S phase at 0.5 uM after 48 hrs by propidium iodide staining based flow cytometry (reference value: 20.31%). Type of experiment: functional. For orientation: A flow cytometer gives signals particle by particle.
Experiment [3] concerns HeLa. Put plainly: Cell cycle arrest in human HeLa cells assessed as accumulation at G2/M phase at 0.25 uM after 48 hrs by propidium iodide staining based flow cytometry (reference value: 12.91%). Type of experiment: functional.
Experiment [4] concerns HeLa. Put plainly: Cell cycle arrest in human HeLa cells assessed as accumulation at S phase at 0.25 uM after 48 hrs by propidium iodide staining based flow cytometry (reference value: 20.31%). Type of experiment: functional.
The test system of experiment [5] is HeLa. Put plainly: Cell cycle arrest in human HeLa cells assessed as accumulation at G2/M phase after 48 hrs by propidium iodide staining based flow cytometry. Type of experiment: functional.
Experiment [6] concerns HeLa. Put plainly: Cell cycle arrest in human HeLa cells assessed as accumulation at G0/G1 phase at 0.25 uM after 48 hrs by propidium iodide staining based flow cytometry (reference value: 66.77%). Type of experiment: functional.
The test system of experiment [7] is HeLa. Put plainly: Cell cycle arrest in human HeLa cells assessed as accumulation at G2/M phase at 0.5 uM after 48 hrs by propidium iodide staining based flow cytometry (reference value: 12.91%). Type of experiment: functional.
The test system of experiment [8] is HeLa. Put plainly: Cell cycle arrest in human HeLa cells assessed as accumulation at G0/G1 phase at 0.5 uM after 48 hrs by propidium iodide staining based flow cytometry (reference value: 66.77%). Type of experiment: functional.

Usually IC50 stands for the concentration needed to halve the response being measured. On to `COc1cc(-c2nnc(SCC(=O)Nc3ccc(C(C)(C)C)cc3)n2N)cc(OC)c1OC`, for which the half-inhibitory concentration (IC50) in the experiment with HeLa [1] is 49.6 µM; in the experiment with HT-29, above 100 µM; with HCT-116, above 100 µM; with MCF7 it was above 100 µM.
The term inhibition denotes the change of the read-out against control, counted positive when it falls. Lower therefore signals a weak effect. As to `COc1cc(-c2nnc(SCC(=O)Nc3ccc(C)cc3)n2N)cc(OC)c1OC`, the IC50 was determined as 1.61 µM in the experiment on HeLa [1], 0.82 µM in the experiment with HT-29, 5.9 µM on Tubulin and 26.8 µM in the experiment on MCF7. On Tubulin (Homo sapiens), this compound showed an inhibition of 55%.
As for `COc1cc(-c2nnc(SCC(=O)NC3CCCCC3)n2N)cc(OC)c1OC`, the IC50 is 59.7 µM in the experiment with HeLa [1], above 100 µM with HT-29, above 100 µM in the experiment on HCT-116 and 80.6 µM in the experiment on MCF7.
`COc1ccc(NC(=O)CSc2nnc(-c3cc(OC)c(OC)c(OC)c3)[nH]2)cc1O`: the half-maximal inhibitory concentration (IC50) with HeLa [1], in the experiment on HT-29, in the experiment on HCT-116 and with MCF7 was above 100 µM each time.
As for `COc1ccc(NC(=O)CSc2nnc(-c3cc(OC)c(OC)c(OC)c3)n2N)cc1O`, the IC50 with HeLa [1] is 34.8 µM; with HT-29, above 100 µM; in the experiment on HCT-116, above 100 µM; in the experiment with MCF7, above 100 µM.
For the compound `COc1cc(-c2nnc(SCC(=O)Oc3ccc(C)cc3)n2N)cc(OC)c1OC`, the 50% inhibitory concentration (IC50) in the experiment with HeLa [1], in the experiment with HT-29, in the experiment with HCT-116 and in the experiment on MCF7 was above 100 µM each time.
Regarding `COc1cc(-c2nnc(SCC(=O)Nc3ccc(N(C)C)cc3)n2N)cc(OC)c1OC`, the half-inhibitory concentration (IC50) in the experiment on HeLa [1] was 23.8 µM; with HT-29, 43.1 µM; with HCT-116, above 100 µM; with MCF7 it was above 100 µM.
Turning to `COc1cc(-c2nnc(SCC(=O)Nc3ccc(C)cc3)[nH]2)cc(OC)c1OC`, the IC50 in the experiment with HeLa [1], in the experiment with HT-29, in the experiment with HCT-116 and in the experiment with MCF7 was above 100 µM throughout.
Regarding `COc1ccc(NC(=O)CSc2nnc(-c3cc(OC)c(OC)c(OC)c3)[nH]2)cc1`, the half-maximal inhibitory concentration (IC50) in the experiment with HeLa [1], in the experiment with HT-29, in the experiment on HCT-116 and in the experiment on MCF7 was above 100 µM throughout.
With `COc1cc(-c2nnc(SCC(=O)c3ccc(C)cc3)n2-n2cccc2)cc(OC)c1OC`, the IC50 in the experiment with HeLa [1], with HT-29, with HCT-116 and with MCF7 was above 100 µM each time.
Regarding `COc1cc(-c2nnc(SCC(=O)c3ccc(Cl)cc3)n2-n2cccc2)cc(OC)c1OC`, the half-inhibitory concentration (IC50) in the experiment on HeLa [1], with HT-29, in the experiment on HCT-116 and with MCF7 was above 100 µM throughout.
For the compound `COc1cc(-c2nnc(SCC(=O)Nc3ccc(C)c(C)c3)n2N)cc(OC)c1OC`, the concentration for half-maximal inhibition (IC50) is 0.88 µM in the experiment on HeLa [1], 1.21 µM in the experiment on HT-29, above 100 µM in the experiment on HCT-116 and above 100 µM with MCF7. Besides, on Tubulin (Homo sapiens), the inhibition was 18%.
For the compound `COc1cc(-c2nnc(SCC(=O)Nc3cccc(C)c3)n2N)cc(OC)c1OC`, the IC50 in the experiment on HeLa [1] is 2.96 µM; in the experiment on HT-29, 4.87 µM; in the experiment on HCT-116, above 100 µM; in the experiment on MCF7 it was 47.1 µM. Further, on Tubulin (Homo sapiens), the inhibition was found to be 25%.
With `COc1cc(-c2nnc(SCC(=O)N(C)c3ccc(C)cc3)n2N)cc(OC)c1OC`, the concentration for half-maximal inhibition (IC50) is 21.3 µM in the experiment on HeLa [1], above 100 µM in the experiment on HT-29, above 100 µM with HCT-116 and above 100 µM in the experiment with MCF7. Further, on Tubulin (Homo sapiens), the inhibition was 21%.
For `COc1cccc(NC(=O)CSc2nnc(-c3cc(OC)c(OC)c(OC)c3)n2N)c1`, the values for the 50% inhibitory concentration (IC50) in the experiment on HT-29 and in the experiment on MCF7 were 3.15 µM and 52.6 µM, respectively.
Turning to `COc1ccc(NC(=O)CSc2nnc(-c3cc(OC)c(OC)c(OC)c3)n2N)cc1`, the half-maximal inhibitory concentration (IC50) was 2.96 µM in the experiment with HeLa [1], 15.2 µM with HT-29, 61.1 µM with HCT-116 and above 100 µM with MCF7. For the same compound, the inhibition against Tubulin (Homo sapiens) turned out to be 24%.
Regarding `COc1ccccc1NC(=O)CSc1nnc(-c2cc(OC)c(OC)c(OC)c2)n1N`, the IC50 in the experiment on HeLa [1] was 0.16 µM; in the experiment on HT-29, 0.13 µM; in the experiment with HCT-116, 82.9 µM; in the experiment with MCF7, above 100 µM; with HEK293, above 100 µM. For the same compound, the inhibition on Tubulin (Homo sapiens) came out at 25%.
For the compound `COc1cc(-c2nnc(SCC(=O)Nc3ccc(C)cc3)n2-n2cccc2)cc(OC)c1OC`, the IC50 with HeLa [1] is above 100 µM; in the experiment with HT-29 it was 2.94 µM; with HCT-116, 26.6 µM; with MCF7 it was above 100 µM. This compound returned an inhibition against Tubulin (Homo sapiens) of 17%.
Regarding `COc1cc(-c2nnc(SCC(=O)Nc3ccc(N4CCCCC4)cc3)n2N)cc(OC)c1OC`, the half-maximal inhibitory concentration (IC50) in the experiment with HeLa [1] is 54.9 µM; with HT-29, 75.3 µM; in the experiment on HCT-116 it was above 100 µM; in the experiment on MCF7, above 100 µM.
`COc1ccc(/C=C\c2cc(OC)c(OC)c(OC)c2)cc1O` [COMBRETASTATIN A4]: the IC50 was determined as 0.007 µM in the experiment on HeLa [1] and 1.96 µM with HT-29.
`COc1ccc(NC(=O)CSc2nnc(-c3cc(OC)c(OC)c(OC)c3)n2-n2cccc2)cc1OC`: the IC50 with HeLa [1], with HT-29, in the experiment with HCT-116 and in the experiment on MCF7 was above 100 µM each time.
As to `COc1ccc(NC(=O)CSc2nnc(-c3cc(OC)c(OC)c(OC)c3)n2N)cc1OC`, the half-maximal inhibitory concentration (IC50) in the experiment on HeLa [1] was 54.2 µM; with HT-29, above 100 µM; in the experiment on HCT-116, above 100 µM; with MCF7, above 100 µM.
As to `COc1ccc(NC(=O)CSc2nnc(-c3cc(OC)c(OC)c(OC)c3)n2-n2cccc2)cc1`, the IC50 with HeLa [1], in the experiment on HT-29, in the experiment with HCT-116 and with MCF7 was above 100 µM each time.
In the case of `COc1cccc(NC(=O)CSc2nnc(-c3cc(OC)c(OC)c(OC)c3)[nH]2)c1`, the IC50 with HeLa [1], in the experiment on HT-29, in the experiment with HCT-116 and in the experiment with MCF7 was above 100 µM in each case.
In the case of `COc1cc(-c2nnc(SCC(=O)Nc3c(C)cc(C)cc3C)n2N)cc(OC)c1OC`, the half-maximal inhibitory concentration (IC50) in the experiment with HeLa [1] was 82.8 µM; in the experiment with HT-29 it was above 100 µM; in the experiment with HCT-116, above 100 µM; in the experiment on MCF7 it was above 100 µM.
In the case of `COc1cc(-c2nnc(SCC(=O)Nc3ccc(C(C)C)cc3)n2N)cc(OC)c1OC`, the IC50 with HeLa [1] is 13.7 µM; with HT-29 it was above 100 µM; in the experiment on HCT-116, 74.8 µM; in the experiment with MCF7 it was above 100 µM.
On to `CCCc1ccc(NC(=O)CSc2nnc(-c3cc(OC)c(OC)c(OC)c3)[nH]2)cc1`, for which the 50% inhibitory concentration (IC50) in the experiment with HeLa [1], with HT-29, with HCT-116 and in the experiment with MCF7 was above 100 µM each time.
As to `CCc1ccc(NC(=O)CSc2nnc(-c3cc(OC)c(OC)c(OC)c3)[nH]2)cc1`, the IC50 in the experiment on HeLa [1] was 33.9 µM; in the experiment on HT-29, above 100 µM; with HCT-116, above 100 µM; in the experiment with MCF7, above 100 µM. Besides, the inhibition on Tubulin (Homo sapiens) is 11%.
As for `COc1cc(-c2nnc(SCC(=O)Nc3ccc(C)cc3F)n2N)cc(OC)c1OC`, the half-inhibitory concentration (IC50) is 0.04 µM in the experiment with HeLa [1]; 0.13 µM with HT-29; above 100 µM with HCT-116; above 100 µM in the experiment on MCF7; 61.1 µM in the experiment with HEK293.
Consider `CCCc1ccc(NC(=O)CSc2nnc(-c3cc(OC)c(OC)c(OC)c3)n2N)cc1`, for which the concentration for half-maximal inhibition (IC50) came to 18.7 µM with HeLa [1], 50.8 µM in the experiment on HT-29, 41.8 µM with HCT-116 and 41.2 µM in the experiment with MCF7. The inhibition against Tubulin (Homo sapiens) came out at 19%.
Turning to `CCc1ccc(NC(=O)CSc2nnc(-c3cc(OC)c(OC)c(OC)c3)n2N)cc1`, the Activity is 2% with HeLa [2]; 27.3% with HeLa [3]; 25.35% in the experiment on HeLa [4]; “Dose-dependent effect” in the experiment on HeLa [5]; 47.35% in the experiment on HeLa [6]; 54.77% in the experiment on HeLa [7]. The Activity in the experiment with HeLa [8] is on record as 43.23%. In addition, the half-maximal inhibitory concentration (IC50) with HeLa [1] is 0.05 µM; in the experiment on HT-29, 0.84 µM; in the experiment on HCT-116 it was 71.4 µM; with MCF7, 25.4 µM; with HEK293, above 100 µM. This compound yielded an inhibition on Tubulin (Homo sapiens) of 38%.

Values taken from ChEMBL document CHEMBL4308874, “Discovery and optimization of 3,4,5-trimethoxyphenyl substituted triazolylthioacetamides as potent tubulin polymerization inhibitors” (Bioorg Med Chem Lett, 2019).
